# pIC50: −log10 of the molar value. Activity calls are given as the source filed them.
# How the values were obtained:
# Human gammaherpesvirus 8 [1] = test: Activity at KSHV protease at 10 uM
# Method in brief: (§1)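 Michaelis–Menten kinetics in 100 μl with 1 μM KSHV Pr in assay buffer. P6 substrate at 80, 40, 30, 20, 10, 6, 4 and 2 μM, crossed with inhibitor at 10, 7, 5, 3, 1 and 0 μM. Initial velocities converted at 2364 rfu per μM substrate. […] Mean ± s.d. (n=3).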
# Human gammaherpesvirus 8 [2] = test: Ratio of Kcat to Km in KSHV protease at 3 uM; method in brief: as §1
# Human gammaherpesvirus 8 [3] = test: Activity at KSHV protease at 5 uM; method in brief: as §1
# [4] = tested on: T1, Capsid scaffolding protein (Human herpesvirus 8 type P (isolate GK18) (HHV-8) (Kaposi'ssarcoma-associated herpesvirus)), Q2HRB6 [M197D]; test: Inhibition of KSHV protease M197D mutant at 170 uM by 1H-15N-HSQC NMR; settings: Human gammaherpesvirus 8
# T1 sequence (whole entry): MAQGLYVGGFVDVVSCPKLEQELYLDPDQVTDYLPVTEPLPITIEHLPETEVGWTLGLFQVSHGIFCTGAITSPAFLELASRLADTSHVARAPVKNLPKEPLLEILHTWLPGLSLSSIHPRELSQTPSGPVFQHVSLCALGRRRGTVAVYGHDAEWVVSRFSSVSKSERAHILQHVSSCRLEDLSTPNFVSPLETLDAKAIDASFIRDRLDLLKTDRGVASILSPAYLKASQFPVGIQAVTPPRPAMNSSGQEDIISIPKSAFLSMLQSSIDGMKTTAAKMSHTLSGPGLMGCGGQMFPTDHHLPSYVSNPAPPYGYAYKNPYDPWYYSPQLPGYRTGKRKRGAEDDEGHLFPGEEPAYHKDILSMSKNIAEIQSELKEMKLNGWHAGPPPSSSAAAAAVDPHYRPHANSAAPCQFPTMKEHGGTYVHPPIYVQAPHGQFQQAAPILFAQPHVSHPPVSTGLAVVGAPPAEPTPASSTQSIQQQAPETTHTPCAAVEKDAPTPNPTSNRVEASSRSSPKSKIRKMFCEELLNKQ
# Human gammaherpesvirus 8 [5] = test: Ratio of Kcat to Km for KSHV protease at 1 uM; method in brief: as §1
# Human betaherpesvirus 5 = test: Inhibition of CMV protease at 10 uM by fluorogenic activity assay
# Method in brief: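 CMV protease, expressed from a provided plasmid, run in the KSHV Pr fluorogenic assay format with KSHV Pr buffer and reagents, including the P6 ACC hexapeptide substrate.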
# Human gammaherpesvirus 8 [6] = test: Activity at KSHV protease at 1 uM; method in brief: as §1
# Human gammaherpesvirus 8 [7] = test: Inhibition of KSHV protease dimerization at 30 uM by size exclusion chromatography
# Human gammaherpesvirus 8 [8] = test: Ratio of Kcat to Km in KSHV protease at 5 uM; method in brief: as §1
# [9] = biological target: Granzyme B (Homo sapiens) (UniProt P10144); test: Inhibition of granzyme B-mediated aggregation at 30 uM after 30 mins by spectrophotometry in absence of Triton X-100
# [10] = biological target: Granzyme B (Homo sapiens) (UniProt P10144); test: Inhibition of granzyme B-mediated aggregation at 30 uM after 30 mins by spectrophotometry in presence of Triton X-100
# Human gammaherpesvirus 8 [11] = test: Activity at KSHV protease at 3 uM; method in brief: as §1
# Human gammaherpesvirus 8 [12] = test: Ratio of Kcat to Km in KSHV protease at 7 uM; method in brief: as §1
# Human gammaherpesvirus 8 [13] = test: Induction of KSHV protease dimerization disruption at 30 uM by size exclusion chromatography
# Method in brief: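 KSHV protease (S204G background) at 5 μM in 25 mM potassium phosphate pH 8, 150 mM KCl, 0.1 mM EDTA, 1 mM DTT, incubated with 30 μM compound for 30 min at 30°C (1% DMSO). Dimer and monomer were resolved by elution peaks. DMSO control.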
# Human gammaherpesvirus 8 [14] = test: Activity at KSHV protease at 7 uM; method in brief: as §1
# Human gammaherpesvirus 8 [15] = test: Mixed inhibition of KSHV protease at 1 to 10 uM
# Method in brief: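 1 μM KSHV protease in pH 8 phosphate assay buffer with Ac-PVYtQA-ACC substrate at 80, 40, 30, 20, 10, 6, 4 and 2 μM, and inhibitor at 10, 7, 5, 3, 1 and 0 μM. Initial velocities were converted with 2364 rfu per μM substrate.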
# Human gammaherpesvirus 8 [16] = test: Ratio of Kcat to Km in KSHV protease at 10 uM; method in brief: as §1
# Human gammaherpesvirus 8 [17] = test: Inhibition of KSHV protease at 10 uM by fluorogenic activity assay
# Method in brief: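 Screen: protease at 2 μM final in 25 mM potassium phosphate pH 8, 150 mM KCl, 0.1 mM EDTA, 1 mM DTT. Compound at 10 μM final (1% DMSO) preincubated 30 min at 30°C. Ac-PVYtQA-ACC (P6) substrate added to 160 μM final. Fluorescence (ex 380/em 460 nm) followed 1 h at 30°C. Hit defined as ≥50% drop in initial velocity versus uninhibited control.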
# Human gammaherpesvirus 8 [18] = test: Induction of KSHV protease Trp109 mutant dimerization disruption up to 30 uM by size exclusion chromatography
# [19] = Inhibition of KSHV protease by fluorogenic activity assay; parameters: species or system Human gammaherpesvirus 8
# Granzyme B (Homo sapiens), sequence (P10144 whole entry): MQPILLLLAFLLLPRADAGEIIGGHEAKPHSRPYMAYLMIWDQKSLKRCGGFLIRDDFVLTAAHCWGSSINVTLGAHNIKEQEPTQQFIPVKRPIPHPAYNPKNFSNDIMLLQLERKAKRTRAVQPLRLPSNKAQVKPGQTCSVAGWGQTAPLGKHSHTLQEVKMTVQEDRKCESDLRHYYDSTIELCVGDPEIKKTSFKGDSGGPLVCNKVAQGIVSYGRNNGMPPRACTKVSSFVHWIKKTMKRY
compound,measurement,setting,value
O=C(O)c1ccc(NC(=O)c2cccc(CC3CCCCC3)n2)c(Cc2ccccc2)c1,Km,Human gammaherpesvirus 8 [1],27.4 µM
same,kcat/Km,Human gammaherpesvirus 8 [2],673 M⁻¹ s⁻¹
same,Km,Human gammaherpesvirus 8 [3],21.2 µM
same,inhibition,[4],Active
same,kcat/Km,Human gammaherpesvirus 8 [5],997 M⁻¹ s⁻¹
same,inhibition,Human betaherpesvirus 5,92%
same,Km,Human gammaherpesvirus 8 [6],13.6 µM
same,inhibition,Human gammaherpesvirus 8 [7],Active
same,kcat/Km,Human gammaherpesvirus 8 [8],398 M⁻¹ s⁻¹
same,inhibition,[9],inactive
same,inhibition,[10],inactive
same,Km,Human gammaherpesvirus 8 [11],16.5 µM
same,kcat/Km,Human gammaherpesvirus 8 [12],280 M⁻¹ s⁻¹
same,Activity,Human gammaherpesvirus 8 [13],Active
same,Km,Human gammaherpesvirus 8 [14],23.9 µM
same,inhibition,Human gammaherpesvirus 8 [15],Active
same,kcat/Km,Human gammaherpesvirus 8 [16],153 M⁻¹ s⁻¹
same,inhibition,Human gammaherpesvirus 8 [17],82.7%
same,Activity,Human gammaherpesvirus 8 [18],inactive
COC(=O)c1ccc(NC(=O)c2cccc(CC3CCCCC3)c2)c(Cc2ccccc2)c1,inhibition,Human gammaherpesvirus 8 [17],9.4%
O=C(O)c1ccc(NC(=O)c2cncc(CC3CCCCC3)c2)c(Cc2ccccc2)c1,inhibition,Human gammaherpesvirus 8 [17],7.9%
O=C(O)c1ccc(NC(=O)c2ccccc2CC2CCCCC2)c(Cc2ccccc2)c1,inhibition,Human gammaherpesvirus 8 [17],14.8%
O=C(O)c1ccc(NC(=O)c2ccc(CC3CCCCC3)cc2)c(Cc2ccccc2)c1,inhibition,Human gammaherpesvirus 8 [17],24%
O=C(O)c1ccc(NC(=O)c2ccc(CC3CCCCC3)nc2)c(Cc2ccccc2)c1,inhibition,Human gammaherpesvirus 8 [17],10%
COc1ccc(C(=O)Nc2ccc(C(=O)O)cc2Cc2ccccc2)cc1CC1CCCCC1,pIC50,[19],4.79
same,inhibition,Human gammaherpesvirus 8 [17],51.1%
O=C(O)c1ccc(NC(=O)c2cccc(CC3CCCCC3)c2)c(Cc2ccccc2)c1,pIC50,[19],5.06
same,inhibition,Human gammaherpesvirus 8 [17],56.6%
Oc1c(Cl)cc(Cl)c(Cl)c1Cc1c(O)c(Cl)cc(Cl)c1Cl,inhibition,[9],Active
same,inhibition,[10],inactive

# Reference: ChEMBL document CHEMBL1212726, “Inhibition of a viral enzyme by a small-molecule dimer disruptor” (Nat Chem Biol, 2009)
